{"source": "ChEMBL document CHEMBL4680134", "about": "“Structural optimization of natural product nordihydroguaretic acid to discover novel analogues as AcrB inhibitors” (Eur J Med Chem, 2020)", "key": {"[1]": {"experiment": "Growth inhibition of Escherichia coli BW25113 expressing AcrB at 512 ug/ml after 18 hrs by broth microdilution assay", "details": "dose 512 µg/ml", "outline": "(§1)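 MIC determined by 96-well broth microdilution in E. coli BW25113 expressing AcrB ((+)AcrB) and an isogenic acrB-deleted strain ((-)AcrB). Used to set the compound concentrations for synergy testing that produce no direct antibacterial effect.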"}, "[2]": {"experiment": "Growth inhibition of Escherichia coli harboring AcrB deletion mutant at 64 ug/ml after 18 hrs by broth microdilution assay", "details": "dose 64 µg/ml", "outline": "as §1"}}, "data": [{"molecule": "Oc1ccc(CCCCc2ccccc2)cc1O", "values": [{"measurement": "growth inhibition (GI)", "setting": "[1]", "value": "Non-Toxic"}, {"measurement": "growth inhibition (GI)", "setting": "[2]", "value": "Non-Toxic"}]}, {"molecule": "CC(C)(C)c1ccc(CCCCc2ccc(O)c(O)c2)cc1", "values": [{"measurement": "growth inhibition (GI)", "setting": "[1]", "value": "Non-Toxic"}, {"measurement": "growth inhibition (GI)", "setting": "[2]", "value": "Non-Toxic"}]}, {"molecule": "CC(C)CCn1cc(CCCCc2ccc(O)c(O)c2)c2ccccc21", "values": [{"measurement": "growth inhibition (GI)", "setting": "[1]", "value": "Non-Toxic"}, {"measurement": "growth inhibition (GI)", "setting": "[2]", "value": "Non-Toxic"}]}, {"molecule": "Oc1ccc(CCCCc2ccc(O)c(O)c2)cc1", "values": [{"measurement": "growth inhibition (GI)", "setting": "[1]", "value": "Non-Toxic"}, {"measurement": "growth inhibition (GI)", "setting": "[2]", "value": "Non-Toxic"}]}, {"molecule": "Nc1ccc(CCCCc2ccc(O)c(O)c2)cc1", "values": [{"measurement": "growth inhibition (GI)", "setting": "[1]", "value": "Non-Toxic"}, {"measurement": "growth inhibition (GI)", "setting": "[2]", "value": "Non-Toxic"}]}, {"molecule": "Oc1ccc(CCCCc2ccc(-c3ccccc3)cc2)cc1O", "values": [{"measurement": "growth inhibition (GI)", "setting": "[1]", "value": "Non-Toxic"}, {"measurement": "growth inhibition (GI)", "setting": "[2]", "value": "Non-Toxic"}]}, {"molecule": "Oc1ccc2cc(CCCCc3ccc(O)c(O)c3)ccc2c1", "values": [{"measurement": "growth inhibition (GI)", "setting": "[1]", "value": "Non-Toxic"}, {"measurement": "growth inhibition (GI)", "setting": "[2]", "value": "Non-Toxic"}]}, {"molecule": "Cc1ccc(CCCCc2ccc(O)c(O)c2)cc1", "values": [{"measurement": "growth inhibition (GI)", "setting": "[1]", "value": "Non-Toxic"}, {"measurement": "growth inhibition (GI)", "setting": "[2]", "value": "Non-Toxic"}]}, {"molecule": "CC(C)(C)c1ccc(C(=O)NCCc2ccc(O)c(O)c2)cc1", "values": [{"measurement": "growth inhibition (GI)", "setting": "[1]", "value": "Non-Toxic"}, {"measurement": "growth inhibition (GI)", "setting": "[2]", "value": "Non-Toxic"}]}, {"molecule": "Cn1cc(CCCCc2ccc(O)c(O)c2)c2ccccc21", "values": [{"measurement": "growth inhibition (GI)", "setting": "[1]", "value": "Non-Toxic"}, {"measurement": "growth inhibition (GI)", "setting": "[2]", "value": "Non-Toxic"}]}, {"molecule": "Oc1ccc(CCCC(c2ccccc2)c2ccccc2)cc1O", "values": [{"measurement": "growth inhibition (GI)", "setting": "[1]", "value": "Non-Toxic"}, {"measurement": "growth inhibition (GI)", "setting": "[2]", "value": "Non-Toxic"}]}, {"molecule": "Oc1ccc(CCCCc2ccco2)cc1O", "values": [{"measurement": "growth inhibition (GI)", "setting": "[1]", "value": "Non-Toxic"}, {"measurement": "growth inhibition (GI)", "setting": "[2]", "value": "Non-Toxic"}]}, {"molecule": "Oc1ccc(CCCCc2ccc(F)cc2)cc1O", "values": [{"measurement": "growth inhibition (GI)", "setting": "[1]", "value": "Non-Toxic"}, {"measurement": "growth inhibition (GI)", "setting": "[2]", "value": "Non-Toxic"}]}, {"molecule": "Oc1ccc(CCCCc2c3ccccc3cc3ccccc23)cc1O", "values": [{"measurement": "growth inhibition (GI)", "setting": "[1]", "value": "Non-Toxic"}, {"measurement": "growth inhibition (GI)", "setting": "[2]", "value": "Non-Toxic"}]}, {"molecule": "Oc1ccc(CCCCc2ccccn2)cc1O", "values": [{"measurement": "growth inhibition (GI)", "setting": "[1]", "value": "Non-Toxic"}, {"measurement": "growth inhibition (GI)", "setting": "[2]", "value": "Non-Toxic"}]}, {"molecule": "CC(C)c1ccc(CCCCc2ccc(O)c(O)c2)cc1", "values": [{"measurement": "growth inhibition (GI)", "setting": "[1]", "value": "Non-Toxic"}, {"measurement": "growth inhibition (GI)", "setting": "[2]", "value": "Non-Toxic"}]}, {"molecule": "Oc1ccc(CCCCc2ccncc2)cc1O", "values": [{"measurement": "growth inhibition (GI)", "setting": "[1]", "value": "Non-Toxic"}, {"measurement": "growth inhibition (GI)", "setting": "[2]", "value": "Non-Toxic"}]}, {"molecule": "Oc1ccc(CCCCc2cccc3ccccc23)cc1O", "values": [{"measurement": "growth inhibition (GI)", "setting": "[1]", "value": "Non-Toxic"}, {"measurement": "growth inhibition (GI)", "setting": "[2]", "value": "Non-Toxic"}]}]}
